Reference: ChEMBL document CHEMBL1123420, “Synthesis and toxicity toward nigrostriatal dopamine neurons of 1-methyl-4-phenyl-1,2,3,6-tetrahydropyridine (MPTP) analogues” (1986)

Experiments:
Type in all cases: functional
Mus musculus [1] = test: DOPAC content in mice striata was evaluated after 1 day of administration of compound
Outline: (§1)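 Male Swiss mice (25–40 g) dosed ip, 0.072 mmol/kg on days 1 and 2, then 0.142 mmol/kg on days 3–12. Drugs were given as 0.14 M solutions in normal saline and stored at 5 °C; saline-injected controls. Mice killed 1 day after the last injection. Striata weighed, homogenized, Sephadex-separated, then DA, DOPAC and HVA measured by HPLC-EC in μg/g tissue as mean ± error.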

Mus musculus [2] = test: Dopamine content in mice striata was evaluated after 1 day of administration of compound; outline: as §1
Mus musculus [3] = test: Dopamine content in mice striata was evaluated after 9 days of administration of compound
Outline: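 Ip regimen in male Swiss mice (25–40 g): 0.072 mmol/kg on days 1–2, then 0.142 mmol/kg on days 3–12, from 0.14 M saline solutions; saline controls; n=5 per group. Animals killed 9 days after the final injection. Striatal DA measured by HPLC-EC after homogenization and Sephadex cleanup, reported in μg/g tissue.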

Mus musculus [4] = test: HVA content in mice striata was evaluated after 1 day of administration of compound; outline: as §1

## CC1=C(c2ccccc2)CCN(C)C1.Cl
Mus musculus [1]
  Content: 1.22 ug (g of tissue)-1
Mus musculus [2]
  Content: 13.68 ug (g of tissue)-1
Mus musculus [3]
  Content: 13.85 ug (g of tissue)-1
Mus musculus [4]
  Content: 1.26 ug (g of tissue)-1

## CN1CC=C(c2ccccc2)CC1.Cl
Mus musculus [1]
  Content: 0.31 ug (g of tissue)-1
Mus musculus [2]
  Content: 3.16 ug (g of tissue)-1
Mus musculus [3]
  Content: 4.34 ug (g of tissue)-1
Mus musculus [4]
  Content: 0.61 ug (g of tissue)-1

## CN(C)C/C=C/c1ccccc1.Cl
Mus musculus [1]
  Content: 1.37 ug (g of tissue)-1
Mus musculus [2]
  Content: 13.6 ug (g of tissue)-1
Mus musculus [3]
  Content: 14.56 ug (g of tissue)-1
Mus musculus [4]
  Content: 1.11 ug (g of tissue)-1

## CC1CN(C)CC=C1c1ccccc1.Cl (stereo not drawn)
Mus musculus [1]
  Content: 1.11 ug (g of tissue)-1
Mus musculus [2]
  Content: 13.21 ug (g of tissue)-1
Mus musculus [3]
  Content: 13.35 ug (g of tissue)-1
Mus musculus [4]
  Content: 1.14 ug (g of tissue)-1

## CN1CC=C(c2ccccc2)C(C)(C)C1.Cl
Mus musculus [1]
  Content: 1.31 ug (g of tissue)-1
Mus musculus [2]
  Content: 17.28 ug (g of tissue)-1
Mus musculus [3]
  Content: 17.28 ug (g of tissue)-1
Mus musculus [4]
  Content: 1.39 ug (g of tissue)-1

## CC1CN(C)C(C)C=C1c1ccccc1.Cl (stereo not drawn)
Mus musculus [1]
  Content: 1.36 ug (g of tissue)-1
Mus musculus [2]
  Content: 14.42 ug (g of tissue)-1
Mus musculus [3]
  Content: 14.65 ug (g of tissue)-1
Mus musculus [4]
  Content: 1.39 ug (g of tissue)-1

## CC1=C(c2ccccc2)CC(C)N(C)C1.O=C(O)/C=C/C(=O)O (stereo not drawn)
Mus musculus [1]
  Content: 1.18 ug (g of tissue)-1
Mus musculus [2]
  Content: 15.22 ug (g of tissue)-1
Mus musculus [3]
  Content: 14.49 ug (g of tissue)-1
Mus musculus [4]
  Content: 1.27 ug (g of tissue)-1
